Where a name gives a salt, the structure may show the parent alone.
Columns and labels:
Mus musculus [1] = experiment: Increase of exploratory behavior of mice by administering compound perorally; assay type: functional
Summary of the method: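 Male Swiss mice (18-20 g) were dosed orally in 0.5% carboxymethylcellulose and placed singly in photobeam boxes with two crossed beams. Beam breaks were counted over the first 5 min. ED50 is the dose raising counts by 50% over vehicle controls, fitted by least squares from four groups of 10 mice on doses spaced by ratio 2.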

Mus musculus [2] = experiment: Toxicity administered perorally was measured in mice; assay type: organism-based; settings: in vivo, po
Summary of the method: (§1)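 Male Swiss mice (18-20 g) were given compound orally in 0.5% carboxymethylcellulose, in groups of four at 200, 400, 800 and 1600 mg/kg. LD50 was taken from mortality; vehicle controls were included.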

[3] = Ratio of LD50/ED50; assay type: ADME
Canis familiaris [4] = experiment: Sympathomimetic action was evaluated from the increase of the femoral arterial blood pressure and of the cardiac uM/kg changes were < 10%; assay type: functional, Canis lupus familiaris
Summary of the method: (§2)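 Mongrel dogs of both sexes were given compound intravenously in 0.5% carboxymethylcellulose. Hypertension and tachycardia were recorded. Values are doses in μmol/kg.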

Cavia porcellus [5] = organism: Cavia porcellus; experiment: In vitro anticholinergic activity was determined by acetylcholine induced contraction of guinea pig ileum; assay type: functional; settings: read-out: pA2 (converted)
Summary of the method: (§3)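 Terminal ileum strips from guinea pigs (250-300 g) killed by a blow to the neck were hung in Tyrode solution at 32 °C, gassed with 95% O2/5% CO2.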

Cavia porcellus [6] = organism: Cavia porcellus; experiment: In vitro antihistaminic activity was determined by histamine induced contraction of guinea pig ileum; assay type: functional; settings: for Kb: Cavia porcellus, Ileum, read-out: pA2 (converted); summary of the method: as §3
[7] = Group toxicity is the ratio of the LD50 values of isolated mice to that of grouped mice; assay type: organism-based; settings: mouse, in vivo; read-out: Group toxicity
Summary of the method: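 Male Swiss mice (18-20 g) were dosed orally in 0.5% carboxymethylcellulose. Groups of 10 were then either crowded in small boxes (8.5 × 18 × 8.5 cm, four air holes) or kept isolated under usual housing, and mortality was read at 6 h. Ratio = LD50 isolated / LD50 grouped, from six doses spaced by ratio 2, computed by Kärber's method.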

Mus musculus [8] = experiment: Narcosis antagonism was measured as the dose required to lower by 50% the duration of narcosis in mice after peroral administration; assay type: functional; settings: po
Rattus norvegicus [9] = organism: Rattus norvegicus; experiment: Anorexic activity was measured as the dose required to lower by 50% the consumption of control group in rat; No activity at this dose; assay type: functional
Summary of the method: (§4)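 Male Wistar rats (100-120 g) given chocolate milk to drink for 6 h once a week over 6 weeks. In the last 4 weeks, compounds in 0.5% aqueous carboxymethylcellulose were given orally before each session in a Latin square design. ED50 is the dose cutting consumption by 50% vs vehicle controls, fitted by least squares from three groups (24 rats) on doses spaced by ratio 2.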

Mus musculus [10] = experiment: Toxicity was measured as Lethal Dose 50 by administering to mice perorally; assay type: organism-based; settings: in vivo, po; summary of the method: as §1
Canis familiaris [11] = experiment: Sympathomimetic action was evaluated from the increase of the femoral arterial blood pressure and of the cardiac uM/kg changes were <10%; assay type: functional, Canis lupus familiaris; summary of the method: as §2
Canis familiaris [12] = experiment: Sympathomimetic action was evaluated from the increase of the cardiac rhythm after intravenous injection in dog; assay type: functional, Canis lupus familiaris; summary of the method: as §2
Canis familiaris [13] = experiment: Sympathomimetic action was evaluated from the increase of the femoral arterial blood pressure after intravenous injection in dog; assay type: functional, Canis lupus familiaris; summary of the method: as §2
Rattus norvegicus [14] = organism: Rattus norvegicus; experiment: Anorexic activity was measured as the dose required to lower by 50% the consumption of control group in rat; assay type: functional; summary of the method: as §4

| Structure (SMILES) | ED50 (Mus musculus [1]) [mmol/kg] | LD50 (Mus musculus [2]) [mmol/kg] | selectivity ratio [3] | other results |
| --- | --- | --- | --- | --- |
| CCOC(=O)CCN1CCN(CCCOC(c2ccccc2)c2ccccc2)CC1.Cl | 0.1 | 1.8 | 18 | – |
| CCOC(=O)CCN1CCN(CCOC(c2ccc(F)cc2)c2ccc(F)cc2)CC1.Cl | 0.06 | 1.2 | 20 | Activity (Canis familiaris [4]): 0; Kb (Cavia porcellus [5]): 0.309 µM; Kb (Cavia porcellus [6]): 0.00724 µM; selectivity ratio [7]: 0.4; ED50 (Mus musculus [8]): ~200 µmol/kg |
| O=C(CN1CCN(CCOC(c2ccccc2)c2ccccc2)CC1)N1CCN(Cc2ccc3c(c2)OCO3)CC1.O=C(O)/C=C\C(=O)O.O=C(O)/C=C\C(=O)O | – | 0.7 | 23 | – |
| O=C(O)/C=C\C(=O)O.O=C(O)/C=C\C(=O)O.O=C(O)CN1CCN(CCOC(c2ccccc2)c2ccc(F)cc2)CC1 (configuration not stated) | 0.1 | 2.8 | 28 | – |
| O=C(O)/C=C\C(=O)O.O=C(O)/C=C\C(=O)O.O=C(O)CCN1CCN(CCOC(c2ccccc2)c2ccc(F)cc2)CC1 (configuration not stated) | 0.04 | 1.3 | 37 | Activity (Canis familiaris [4]): 0; Kb (Cavia porcellus [5]): 7.24 µM; Kb (Cavia porcellus [6]): 0.224 µM; selectivity ratio [7]: 1.7; ED50 (Rattus norvegicus [9]): > 60 µmol/kg; ED50 (Mus musculus [8]): > 650 µmol/kg |
| Cl.NC(=O)CCN1CCN(CCOC(c2ccccc2)c2ccccc2)CC1 | 0.17 | 2.1 | 12 | – |
| CCOC(=O)CCN1CCN(CCOC(c2ccccc2)c2ccc([N+](=O)[O-])cc2)CC1.Cl (configuration not stated) | 0.5 | – | – | LD50 (Mus musculus [10]): 3 M/kg |
| O=C([O-])CCN1CCN(CCOC(c2ccccc2)c2ccccc2)CC1.[Na+] | 0.21 | 3.6 | 17 | Activity (Canis familiaris [11]): 0; Kb (Cavia porcellus [5]): 115 µM; Kb (Cavia porcellus [6]): 0.759 µM; selectivity ratio [7]: 0.6; ED50 (Mus musculus [8]): > 500 µmol/kg |
| O=C(O)/C=C\C(=O)O.O=C(O)/C=C\C(=O)O.O=C(O)CCN1CCN(CCOC2c3ccccc3-c3ccccc32)CC1 | 0.23 | 2.3 | 10 | – |
| O=C(O)/C=C\C(=O)O.O=C(O)/C=C\C(=O)O.O=C(O)CCN1CCN(CCOC(c2ccccc2)c2ccc(Cl)cc2)CC1 (configuration not stated) | 0.05 | 1.6 | 32 | – |
| CC(N)Cc1ccccc1.O=S(=O)(O)O (racemic) [AMPHETAMINE SULFATE] | – | – | – | Increase (Canis familiaris [12]): 30%; Increase (Canis familiaris [13]): 50%; Kb (Cavia porcellus [5]): > 1000 µM; Kb (Cavia porcellus [6]): 13.5 µM; selectivity ratio [7]: 5.3; ED50 (Rattus norvegicus [14]): 13 µmol/kg; ED50 (Mus musculus [8]): 20 µmol/kg |
| Cl.N#CCCN1CCN(CCOC(c2ccccc2)c2ccccc2)CC1 | 0.1 | 0.7 | 7 | – |
| COc1ccccc1C(OCCN1CCN(CCC(=O)O)CC1)c1ccccc1.O=C(O)/C=C\C(=O)O.O=C(O)/C=C\C(=O)O (configuration not stated) | 0.5 | 2.2 | – | – |
| Cl.O=C(O)CCCN1CCN(CCOC(c2ccccc2)c2ccccc2)CC1 | 0.17 | 3.4 | – | – |
| O=C(CN1CCN(CCOC(c2ccccc2)c2ccccc2)CC1)N1CCOCC1.O=C(O)/C=C\C(=O)O.O=C(O)/C=C\C(=O)O.O=C(O)/C=C\C(=O)O | 0.15 | 1.2 | 8 | – |
| O=C(O)/C=C\C(=O)O.O=C(O)/C=C\C(=O)O.O=C(O)CCN1CCN(CCOC(c2ccccc2)c2cccc(C(F)(F)F)c2)CC1 (configuration not stated) | 0.3 | 1.8 | 6 | – |
| Cc1ccc(C(OCCN2CCN(CCC(=O)O)CC2)c2ccccc2)cc1.O=C(O)/C=C\C(=O)O.O=C(O)/C=C\C(=O)O (configuration not stated) | 0.16 | 2.3 | 14 | – |
| O=C(O)/C=C\C(=O)O.O=C(O)/C=C\C(=O)O.O=C(O)CCCCN1CCN(CCOC(c2ccccc2)c2ccc(F)cc2)CC1 (configuration not stated) | 0.05 | 2.2 | 40 | – |
| O=C(O)/C=C\C(=O)O.O=C(O)/C=C\C(=O)O.O=C(O)CCCN1CCN(CCOC(c2ccccc2)c2ccc(F)cc2)CC1 (configuration not stated) | 0.06 | 1.9 | 34 | – |
| COc1ccc(CN(CCN(C)C)c2ccccn2)cc1 [PYRILAMINE MALEATE] | – | – | – | Kb (Cavia porcellus [5]): 3.98 µM; Kb (Cavia porcellus [6]): 0.000417 µM |
| COc1cc(C(OCCN2CCN(CCC(=O)O)CC2)c2ccccc2)cc(OC)c1OC.O=C(O)/C=C\C(=O)O.O=C(O)/C=C\C(=O)O (configuration not stated) | 0.5 | 2.3 | – | – |
| O=C(O)/C=C\C(=O)O.O=C(O)/C=C\C(=O)O.O=C(O)CCN1CCN(CCOC(c2ccc(F)cc2)c2ccc(F)cc2)CC1 | 0.05 | 1.1 | 23 | – |
| CCOC(=O)CCN1CCN(CCOC(c2ccccc2)c2ccccc2Cl)CC1.Cl (configuration not stated) | 0.5 | 3.2 | – | pA2 (Cavia porcellus [6]): 7.25 |
| CCCC(OCCN1CCN(CCC(=O)O)CC1)c1ccccc1.O=C(O)/C=C\C(=O)O.O=C(O)/C=C\C(=O)O (configuration not stated) | 0.1 | > 2.8 | > 28 | Kb (Cavia porcellus [5]): 1.95 µM; Kb (Cavia porcellus [6]): 3.55 µM |
| O=C(O)CCN1CCN(CCOCc2ccccc2)CC1 | 0.5 | > 5.5 | – | – |
| O=C([O-])CN1CCN(CCOC(c2ccccc2)c2ccccc2)CC1.[Na+] | 0.5 | 4.3 | – | – |
